Laboratory results: article PMC9150438 (Methods in enzymology, 2022)

How the values were obtained:
mKSR1-NL W781D = conditions: mKSR1 W781D interface mutant (Fig. 6F); ref Khan et al., 2020; cited from earlier work
mKSR1:MEK1 complex = conditions: steady-state NanoBRET, 1 μM Tram-bo (Fig. 7A); ref Khan et al., 2020; cited from earlier work
BRAF = BRAF (Homo sapiens, UniProt P15056); test: ATP-biotin probe labeling competition assay on isolated BRAF; type: binding; conditions: MEK, KSR1:MEK and KSR2:MEK labeled with 2.5 μM probe (Fig. 4E)
MEK1-NL = MEK1-NL (Homo sapiens, UniProt Q02750); test: NanoBRET tracer build-up; type: binding
In short: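 HEK293T cells at ~70% confluence were plated at 200,000 cells/mL and transfected with MEK1-NL alone, MEK1-NL plus mKSR1, or mKSR1-NL, then incubated at least 20 h at 37 °C. The Tram-bo tracer was titrated in each scenario to record BRET, giving an apparent EC50 and maximal BRET signal for each. These set the working tracer concentration above EC50.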

KRAS mutant cell lines = conditions: ref Khan et al., 2020; cited from earlier work
SEC = biological target: the molecule itself; test: SEC

Sequence of MEK1-NL (Q02750 whole entry): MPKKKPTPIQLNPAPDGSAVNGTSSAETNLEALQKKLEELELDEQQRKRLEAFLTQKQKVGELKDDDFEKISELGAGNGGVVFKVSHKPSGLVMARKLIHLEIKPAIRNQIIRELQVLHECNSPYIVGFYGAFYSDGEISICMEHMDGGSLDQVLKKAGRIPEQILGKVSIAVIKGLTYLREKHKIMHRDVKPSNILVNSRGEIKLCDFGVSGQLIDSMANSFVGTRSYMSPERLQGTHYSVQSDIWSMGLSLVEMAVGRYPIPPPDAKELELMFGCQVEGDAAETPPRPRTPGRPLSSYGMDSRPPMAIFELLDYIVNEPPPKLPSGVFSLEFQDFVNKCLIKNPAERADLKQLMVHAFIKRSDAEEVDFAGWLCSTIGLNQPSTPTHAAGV
Sequence of BRAF (P15056 457-717 limits assumed): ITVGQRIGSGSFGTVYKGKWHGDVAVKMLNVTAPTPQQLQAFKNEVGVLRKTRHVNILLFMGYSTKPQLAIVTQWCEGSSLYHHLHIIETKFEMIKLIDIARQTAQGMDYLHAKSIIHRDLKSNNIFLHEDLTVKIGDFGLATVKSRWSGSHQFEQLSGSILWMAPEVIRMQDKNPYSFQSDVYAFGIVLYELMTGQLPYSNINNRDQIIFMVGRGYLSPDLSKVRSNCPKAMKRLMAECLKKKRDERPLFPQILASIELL

Molecule: CC(=O)Nc1cccc(-n2c(=O)n(C3CC3)c(=O)c3c(Nc4ccc(I)cc4F)n(C)c(=O)c(C)c32)c1 [trametinib]
- dose-response in KSR-NL assay with W781D mutant (mKSR1-NL W781D): loss of a Trametinib dose-response

Molecule: O=C(c1ccc(F)c(F)c1Nc1ccc(I)cc1F)N1CC(O)([C@@H]2CCCCN2)C1 [cobimetinib]
- apparent IC50 on free MEK1 compared with the mKSR1:MEK1 complex (mKSR1:MEK1 complex): more potent binding to the complex

Molecule: CC(C)(C)c1nc(-c2cccc(NS(=O)(=O)c3c(F)cccc3F)c2F)c(-c2ccnc(N)n2)s1 [dabrafenib]
- inhibitor specificity in ATP-biotin competition assay (BRAF): BRAF-specific inhibition

Molecule: Cc1c(=O)n(C)c(Nc2ccc(I)cc2F)c2c(=O)n(C3CC3)c(=O)n(-c3cccc(NC(=O)CCOCCOCCNC(=O)CCc4ccc5n4[B-](F)(F)[N+]4=C(c6ccc[nH]6)C=CC4=C5)c3)c12 [Tram-bo]
- fold difference of Tram-bo EC50, MEK1-NL vs the two MEK1–mKSR1 complex scenarios (MEK1-NL; MEK1-NL vs mKSR1-NL and MEK1-NL coexpressed with mKSR1 (Fig. 6C)): ~ 20 times
- apparent EC50 of Tram-bo (MEK1-NL; NanoBRET build-up curves (Fig. 6C)): in the nanomolar range

Molecule: CNS(=O)(=O)Nc1cccc(-n2c(=O)n(C3CC3)c(=O)c3c(Nc4ccc(I)cc4F)n(C)c(=O)c(C)c32)c1 [trametiglue]
- potency of growth inhibition relative to trametinib and other MEKi including CH5126766 (KRAS mutant cell lines): markedly enhanced

B1: KSR1 pseudokinase domain [residues 591–899] (domain or fragment, human, UniProt Q8IVT5 591-899, looked up)
chain: PISRKASQTSVYLQEWDIPFEQVELGEPIGQGRWGRVHRGRWHGEVAIRLLEMDGHNQDHLKLFKKEVMNYRQTRHENVVLFMGACMNPPHLAIITSFCKGRTLHSFVRDPKTSLDINKTRQIAQEIIKGMGYLHAKGIVHKDLKSKNVFYDNGKVVITDFGLFGISGVVREGRRENQLKLSHDWLCYLAPEIVREMTPGKDEDQLPFSKAADVYAFGTVWYELQARDWPLKNQAAEASIWQIGSGEGMKRVLTSVSLGKEVSEILSACWAFDLQERPSFSLLMDMLEKLPKLNRRLSHPGHFWKSADI
- binding result (SEC): binds
